CRFBP-R2 block – CRF-BP/CRF-R2 complex antagonism; HEK293 CRF-R2/CRF-BP, CRF-induced calcium fluorescence; inhibition, % at 11.8 µM; 0.59% of 350,000 active; AID 588475;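 active = inhibition of the ligand-induced calcium signal above about 50% at the single tested concentration, limit read from the data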
TAAR1 ag – human TAAR1 agonism; Q96RJ0; CHO RD-HGA16 TAAR1, Fluo-8 calcium fluorescence; vehicle wells 0%, saturating PEA agonist 100%; activation, % at 3 µM; 0.99% of 360,000 active; AID 624467;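 active = activation above the mean activation of all test compounds in the run plus 3 SD, cut at about 38% in these data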
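System: CHO-derived RD-HGA16 cells with stable Gα16 and human TAAR1 / Times: 17-24 h plating, Fluo-8 75 min 37 °C, 30 min RT / Technique: calcium-sensitive Fluo-8 signal, excitation 470-495, emission 515-575 nm / Measure: % activation relative to PEA EC100 response / Benchmarks: DMSO and PEA EC100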
ANO1 block – blocks the mouse calcium-activated chloride channel TMEM16A. Q8BHY3. HEK293 TMEM16A/YFP iodide influx fluorescence, ionomycin. normalized B-score (activity score, 25-100; higher = stronger inhibition) at 10 µM. 1.2% of 310,000 active. AID 588511;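 active = ratio plate-corrected score three or more library SD toward inhibition, starting fluorescence score within five deviations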;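 also: score derived from kinetic fluorescence span divided by baseline fluorescence per well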
Target sequence (Q8BHY3 whole entry, looked up): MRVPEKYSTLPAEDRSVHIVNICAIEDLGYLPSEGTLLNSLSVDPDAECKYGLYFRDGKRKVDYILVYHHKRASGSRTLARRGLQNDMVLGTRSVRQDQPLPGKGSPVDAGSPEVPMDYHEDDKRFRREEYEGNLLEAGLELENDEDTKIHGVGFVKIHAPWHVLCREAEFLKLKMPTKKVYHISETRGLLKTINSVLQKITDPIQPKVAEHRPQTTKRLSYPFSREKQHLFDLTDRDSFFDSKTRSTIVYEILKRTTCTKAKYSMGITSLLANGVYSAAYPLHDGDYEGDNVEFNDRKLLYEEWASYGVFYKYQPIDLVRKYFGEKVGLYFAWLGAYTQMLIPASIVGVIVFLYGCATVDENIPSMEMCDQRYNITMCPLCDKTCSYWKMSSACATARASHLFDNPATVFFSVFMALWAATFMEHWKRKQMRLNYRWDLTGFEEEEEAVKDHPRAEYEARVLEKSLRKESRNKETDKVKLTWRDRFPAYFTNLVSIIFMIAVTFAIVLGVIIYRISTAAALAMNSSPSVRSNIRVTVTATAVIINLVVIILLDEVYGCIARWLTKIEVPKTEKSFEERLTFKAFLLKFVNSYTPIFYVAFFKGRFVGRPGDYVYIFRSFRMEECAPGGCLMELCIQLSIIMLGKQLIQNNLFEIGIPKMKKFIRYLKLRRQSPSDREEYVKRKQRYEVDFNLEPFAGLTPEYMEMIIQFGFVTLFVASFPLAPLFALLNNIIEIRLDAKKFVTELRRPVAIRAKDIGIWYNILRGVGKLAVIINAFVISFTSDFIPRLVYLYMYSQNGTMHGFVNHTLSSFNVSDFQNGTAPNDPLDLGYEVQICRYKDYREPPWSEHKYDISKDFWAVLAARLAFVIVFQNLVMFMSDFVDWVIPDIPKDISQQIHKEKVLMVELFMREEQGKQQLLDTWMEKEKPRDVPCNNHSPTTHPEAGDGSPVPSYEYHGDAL
CRFR2-BP ag – agonists of human CRF-binding protein/CRF-R2 receptor complex | HEK293 CRF-R2/CRF-BP, calcium dye fluorescence (FLIPR); percent of saturating CRF peptide response | 0.46% of 350,000 active | AID 588473 | activation, % at 13.2 µM;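 active = activation of at least 50%, plus an integration ratio under a set limit after plate pattern correction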
TAAR1 antagonist – antagonists of human TAAR1; Q96RJ0; 1.5% of 360,000 active; CHO RD-HGA16 TAAR1, Fluo-8 calcium fluorescence, antagonist; inhibition, % at 3 µM;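 active = inhibition above a per-plate cutoff, the mean inhibition of test compounds on that plate plus 3 SD, cut at about 49% in these data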
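Test system: hTAAR1-expressing CHO RD-HGA16 cells, Gα16-coupled; Probe or stimulus: EC80 β-phenethylamine stimulus; Compound dosing: single nominal final test compound concentration of 3 µM; Timing: 140 s kinetic read after compound, 140 s after agonist; Signal: Fluo-8 calcium-sensitive fluorescence; Measure: % inhibition of agonist calcium response; Controls: DMSO and EC80 PEA controls.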
TMEM16A act – activates or potentiates the mouse TMEM16A chloride channel. Q8BHY3. HEK293 TMEM16A/YFP-H148Q/I152L, iodide quench fluorescence; stronger effect = lower value. B-score at 10 µM. 0.3% of 340,000 active. AID 623877;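 active = fluorescence-ratio B-score plate-corrected deviation score at least 3 library SD below zero, with starting fluorescence score within 5 deviations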;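 also: channel opened by trigger with iodide after compound preincubation; score built on the fluorescence ratio of max minus min over baseline; more negative score means more quench and so TMEM16A activation or potentiation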
Of the large screens only hits and unclear results are named; the others gave an inactive call. Only some compounds are listed: those with a hit (about 3.9% of all), similar ones and a draw of the others.

COc1ccc(N(CC(=O)NCc2ccco2)C(=O)CCC(=O)Nc2ccccn2)cc1	none (no result: ANO1 block)
O=C(c1ccc(COc2ccccc2)o1)N1CCN(S(=O)(=O)c2ccccc2Cl)CC1	TAAR1 antagonist 51 (no result: ANO1 block)
O=c1cc(N2CCN(c3ccc(F)cc3)CC2)[nH]c(=O)n1Cc1ccc(F)cc1	none
COc1ccc2occ(C(=O)c3ccccc3)c2c1	none
COc1ccccc1NC(=O)Nc1nc(CC(=O)NC2CCCC2)cs1	none
O=C(CSc1nc(-c2cccs2)cc(C(F)(F)F)n1)Nc1cc(OCC(F)(F)C(F)F)cc([N+](=O)[O-])c1	none
Cc1cc(C)c(NC(=O)/C(=C/c2ccccc2)c2ccccc2)c(C)c1	CRFBP-R2 block 67
COc1cc2[nH]c(C(=O)N3CCc4ccccc43)cc2c(OC)c1OC	none
CSc1nc2nccc(-c3ccc(-c4ccccc4)cc3)n2n1	none
C#CCOCCOCCOCCNc1nc(N2CCN(C(=O)Cn3cc(CC(C)O)nn3)CC2)nc(N2CCN(C(=O)[C@H](CCCCN)n3cc(CCCC)nn3)CC2)n1 (some centres not stated)	none (no result: ANO1 block)
CCC1Oc2ccccc2N(CC(=O)NC2CCCCC2)C1=O (configuration not stated)	none
CCCC(C)C(=O)Nc1ncc(S(=O)(=O)c2ccc([N+](=O)[O-])cc2)s1 (configuration not stated)	TAAR1 ag 89, TAAR1 antagonist 62
Cc1cc(Cl)ccc1OCCCC(=O)Nc1ccc(S(=O)(=O)Nc2ncccn2)cc1	none
CCOc1ccc(NC(=S)N2CCC(C(O)(c3ccccc3)c3ccccc3)CC2)cc1	CRFBP-R2 block 56
Cc1ccc(Cn2c(C3CCCN3c3nc(-c4ccc(F)cc4)cs3)nc3cc(C(F)(F)F)ccc32)cc1 (configuration not stated)	TMEM16A act -9.46
COc1cc(/C=C2\C(=N)N3N=C(S(C)(=O)=O)SC3=NC2=O)cc(OC)c1OCCOc1ccc(C)cc1	none
CCc1ccc2c(COC(=O)c3n[nH]c4ccccc34)cc(=O)oc2c1	ANO1 block 100
CN(C)CCNC(=O)C(=O)c1c(-c2ccccc2)cc2ccccn12	CRFBP-R2 block 65
COc1cc2c(cc1NC(=O)COC(=O)C(CCSC)NC(=O)c1ccccc1Cl)oc1ccccc12 (configuration not stated)	none
CCN(Cc1ccccc1)S(=O)(=O)c1ccc(C(=O)N(CCCN(C)C)c2nc3ccc(F)cc3s2)cc1	TAAR1 ag 41.1
CN(C)c1ccc(/C=C/C(=O)c2c(O)c3ccccc3oc2=O)cc1	CRFR2-BP ag 129.2
COc1ccc(NC(=O)Cc2csc(NC(=O)Nc3ccccc3OC)n2)cc1	TAAR1 antagonist 49 (no result: ANO1 block, TMEM16A act)
CSc1ccc(C2c3[nH]c4ccccc4c3CCN2C(=O)c2ccnn2C)cc1 (configuration not stated)	TAAR1 antagonist 49
COc1ccc(C2C(C#N)=C(N)Oc3cc(O)ccc32)cc1C (configuration not stated)	CRFR2-BP ag 55
CN(C)CCn1c2c(c(SCC(=O)Nc3ccccc3)nc1=O)CCCC2	none
CC(=O)c1c(C)oc2ccc(N(C(C)=O)S(=O)(=O)c3ccc(F)cc3C)cc12	none
COc1ccc(OC)c2sc(N(CCN(C)C)C(=O)c3ccc4ccccc4c3)nc12	none
Cc1cccc(-c2ccc3c(c2)C2CC3CCN2Cc2ccc3c(c2)OCO3)c1 (configuration not stated)	none (no result: ANO1 block, TMEM16A act)
COc1ccc(/C=C2\Sc3ccc(C(=O)N4CCN(Cc5ccccc5)CC4)cc3N(C)C2=O)cc1OC	TAAR1 antagonist 59.4
CC1Cc2ccccc2N1C(=O)CSc1nnc2n1C(C)(C)Cc1ccccc1-2 (configuration not stated)	none
Cc1ccc2nc(SCC(=O)N3CCOCC3)[nH]c2c1	CRFBP-R2 block 78
CCOC(=O)c1oc2ccccc2c1NC(=O)c1cccc(OC)c1OC	TAAR1 antagonist 49
Cc1nnc(SCC(=O)N2CCCC(C(=O)c3ccc(Cl)cc3)C2)o1 (configuration not stated)	none
CC(C)(C)N=C1C([N+](=O)[O-])=CC=C2C1=NC1(CCCCC1)N2O	none
CCOC(=O)c1c(C)nc(C)c(C(=O)OCC)c1-c1ccco1	none
C#CCNC(=O)C[C@@H]1C[C@@]2(C(=O)OC)CCCCC=C2N(Cc2ccc(Cl)cc2Cl)C1=O	none (no result: CRFBP-R2 block, ANO1 block, CRFR2-BP ag, TMEM16A act)
COc1cc(CNCCc2c[nH]c3ccccc23)ccc1OCc1ccccc1F	none
COc1ccc(CN2CCN(C(=O)c3cccnc3)CC2)cc1Br	none
O=S(=O)(c1cc(F)ccc1F)N1CCC2(CC1)OCCN2S(=O)(=O)c1cccs1	none
COc1ccccc1NC(=S)NCCc1ccc(S(N)(=O)=O)cc1	none
O=c1[nH]ncc(NCCc2ccccc2)c1Cl	none
COc1ccc(N2CCN(C(=O)Cc3csc(NC(=O)Nc4ccccc4OC)n3)CC2)cc1	TAAR1 antagonist 50
C[C@H](CO)N1C[C@H](C)[C@@H](CN(C)C(=O)Nc2ccccc2)Oc2c(NC(=O)Nc3ccccc3)cccc2C1=O	TAAR1 antagonist 50 (no result: ANO1 block)
COCCNC(=O)CN(CC1CCCO1)C(=O)CCC(=O)Nc1ccccn1 (configuration not stated)	CRFBP-R2 block 57.1
N#Cc1cn(-c2ccccc2)nc1-c1ccc2c(c1)OCCO2	none
Cc1cccn2c(CNCCc3ccco3)c(C(=O)N3CCOCC3)nc12	TAAR1 ag 43 (no result: ANO1 block)
CCOc1ccc(S(=O)(=O)N2CCN(S(=O)(=O)c3ccc(C(C)=O)cc3)CC2)cc1	none
COc1cccc(NC(=O)Nc2nnc(CC(=O)NCc3ccccc3)s2)c1	TMEM16A act -4.9
CCOC(=O)c1cnn(-c2ccc(NS(=O)(=O)c3ccc(Cl)cc3)cc2)c1C(F)(F)F	ANO1 block 100
CCCSc1nnc(NC(=O)Nc2ccc(C)cc2)s1	none
CN(c1ccccc1)S(=O)(=O)c1cccc(NC(=O)COc2cccc([N+](=O)[O-])c2)c1	CRFBP-R2 block 51.5, TAAR1 antagonist 70.2 (no result: ANO1 block)
COc1ccc(C(=O)N(Cc2ccccc2)c2cccc(C)c2)cc1	none
N#Cc1c(-c2ccccc2)nc(-c2ccccc2)nc1N1CCOCC1	TAAR1 ag 40.7
CCOCCCNC(=O)c1cn(C)c2ccc(S(=O)(=O)N3CCCC3)cc2c1=O	none
CCN1CCN(c2ccc(S(=O)(=O)N3CCCCC3)cc2NC(=O)CC(C)c2ccccc2)CC1 (configuration not stated)	none
CCCn1nc(C(=O)Nc2cc(S(=O)(=O)Nc3ccc(OC)cc3)ccc2O)c2ccccc2c1=O	CRFBP-R2 block 54 (no result: ANO1 block)
O=C(C/C=N/OCc1ccc(Cl)cc1)c1cnc(-c2ccccc2)s1	none
C[C@@H]1CN([C@H](C)CO)C(=O)c2cc(Br)cnc2O[C@H]1CN(C)C(=O)CC1CC1	none (no result: ANO1 block, TMEM16A act)
CN(C)c1nc(-c2cn(CCC#N)c3ccccc23)cs1	none
CCN(c1ccccc1)S(=O)(=O)c1cc(C(=O)NCc2ccco2)ccc1C	none (no result: ANO1 block)

Screens: PubChem BioAssay, several laboratories
